Source: ChEMBL document CHEMBL1125722 (J Med Chem, 1991)
Activity calls are given as the source filed them. No cut-off for these calls is given here.

What was measured:
Mu-type opioid receptor [1] = biological target: T1, Mu-type opioid receptor (Rattus norvegicus, UniProt P33535); assay: Opioid activity in terms of inhibition of [3H]dihydromorphine binding to Opioid receptor mu 1 in rat brain membrane.; assay type: cell membranes
Procedure, shortened: (§1)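 Whole-brain membranes, cerebellum removed, from male Sprague-Dawley rats (1 mg protein/mL) in 50 mM Tris-HCl pH 7.4 were preincubated 60 min at 25 °C. [3H]dihydromorphine was added to a […], with varying drug concentrations, for 60 min at 25 °C. Nonspecific binding was defined by 10⁻⁵ M naloxone, with GF/B filtration and scintillation counting.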

D(2) dopamine receptor [2] = biological target: T2, D(2) dopamine receptor (Rattus norvegicus, UniProt P61169); assay: Neuroleptic activity in terms of [3H]spiroperidol binding to Dopamine receptor D2 in rat striatal membrane.; assay type: cell membranes
Procedure, shortened: (§2)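 Striatal membranes from male Sprague-Dawley rats (1.4 mg protein/mL) were used in 50 mM Tris-HCl pH 7.1 with 0.1% ascorbate, 10 μM pargyline, 120 mM NaCl, 5 mM KCl and 1 mM each of CaCl2 and MgCl2. Incubation was with […], 20 min at 37 °C. Nonspecific binding was defined by 10⁻⁶ M haloperidol, with filtration and scintillation counting.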

Rattus norvegicus [3] = assay: Antagonist and antinociceptive profile was evaluated in a paraphenylquinone assay after subcutaneous injection.; assay type: functional
Rattus norvegicus [4] = species: Rattus norvegicus; assay: Agonist/antagonist and antinociceptive profile was assessed in a hotplate assay.; assay type: functional
Rattus norvegicus [5] = assay: Effective dose for apomorphine induced circling behavior was determined in rats after subcutaneous administration of the compound.; assay type: functional
Rattus norvegicus [6] = species: Rattus norvegicus; assay: Tail-flick assay was performed to determine antinociceptive profile of the compound.; assay type: functional; parameters: unit not given here
Monkey [7] = assay: Antagonist action in tail-flick antagonism vs morphine, in rhesus monkeys. Compound was injected subcutaneously.; assay type: functional; settings: Cercopithecidae, in Macaca mulatta, sc
Rattus norvegicus [8] = species: Rattus norvegicus; assay: Agonist/antagonist and antinociceptive profile was assessed in a hotplate assay
Monkey [9] = assay: Antagonist action in tail-flick antagonism vs morphine, in rhesus monkeys, compound was injected subcutaneously; Not Active; assay type: functional, organism-based; settings: Cercopithecidae
Rattus norvegicus [10] = assay: Antagonist and antinociceptive profile was evaluated in a paraphenylquinone assay after subcutaneous injection; settings: sc
Monkey [11] = assay: Antagonist action in tail-flick antagonism vs morphine, in rhesus monkeys. Compound was injected subcutaneously; Not active; assay type: functional, organism-based; settings: Cercopithecidae
Mu-type opioid receptor [12] = biological target: T1, Mu-type opioid receptor; assay: Opioid activity in terms of inhibition of [3H]dihydromorphine binding to opioid receptor mu in rat brain membrane.; assay type: cell membranes; procedure, shortened: as §1
D(2) dopamine receptor [13] = biological target: T2, D(2) dopamine receptor; assay: Neuroleptic activity in terms of [3H]spiroperidol binding to dopamine receptor D2 in rat striatal membrane.; assay type: cell membranes; procedure, shortened: as §2
Rattus norvegicus [14] = assay: Effective dose for apomorphine induced circling behavior was determined in rats after subcutaneous administration of the compound; assay type: functional; settings: sc
[15] = Rattus norvegicus, sc, read-out: ED50
[16] = Rattus norvegicus, read-out: ED50

T2 sequence (P61169 whole entry): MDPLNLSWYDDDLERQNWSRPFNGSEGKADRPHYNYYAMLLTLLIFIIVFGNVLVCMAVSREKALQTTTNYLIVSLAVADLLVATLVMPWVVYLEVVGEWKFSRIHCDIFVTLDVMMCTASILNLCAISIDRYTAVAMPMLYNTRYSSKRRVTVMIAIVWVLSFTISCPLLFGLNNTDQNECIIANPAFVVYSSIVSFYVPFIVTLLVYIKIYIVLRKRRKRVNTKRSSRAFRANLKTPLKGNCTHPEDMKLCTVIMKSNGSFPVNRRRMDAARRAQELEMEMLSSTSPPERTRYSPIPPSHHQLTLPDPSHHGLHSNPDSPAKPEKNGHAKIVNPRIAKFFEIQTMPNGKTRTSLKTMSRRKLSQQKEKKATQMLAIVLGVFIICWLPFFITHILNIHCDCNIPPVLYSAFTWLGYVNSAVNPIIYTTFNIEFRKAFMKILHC
T1 sequence (P33535 whole entry): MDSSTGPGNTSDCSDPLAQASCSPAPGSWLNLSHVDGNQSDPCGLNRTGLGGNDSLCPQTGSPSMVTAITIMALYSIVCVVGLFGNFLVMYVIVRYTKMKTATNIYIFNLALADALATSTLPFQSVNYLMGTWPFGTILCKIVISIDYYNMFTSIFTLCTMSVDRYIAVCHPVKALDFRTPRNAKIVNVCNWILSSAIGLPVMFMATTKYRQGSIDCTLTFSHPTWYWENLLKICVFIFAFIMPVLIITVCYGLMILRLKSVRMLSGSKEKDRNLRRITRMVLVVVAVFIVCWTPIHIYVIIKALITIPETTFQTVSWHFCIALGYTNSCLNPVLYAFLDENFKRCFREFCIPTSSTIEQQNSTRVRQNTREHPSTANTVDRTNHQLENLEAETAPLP

| Structure (SMILES) | IC50 (D(2) dopamine receptor [2]) [nM] | ED50 (Rattus norvegicus [3]; [15]) [µmol/kg] | ED50 (Rattus norvegicus [4]; [16]) [µmol/kg] | ED50 (Rattus norvegicus [5]) [µM/kg] | Activity (Rattus norvegicus [6]) | further results |
| --- | --- | --- | --- | --- | --- | --- |
| CCC(=O)O[C@@]1(c2ccccc2)CCN(CCCC(=O)c2ccc(F)cc2)CC1C (mixture of isomers) | 53.8 | 0.2 | 1.6 | 3.9 | 1.7 | IC50 (Mu-type opioid receptor [1]): 9.5 nM; ED50 (Monkey [7]): > 60.8 µmol/kg |
| CN1CC[C@]23c4c5ccc(O)c4O[C@H]2[C@@H](O)C=C[C@H]3[C@H]1C5 [MORPHINE] | – | – | – | – | 10.6 | ED50 (Rattus norvegicus [8]): 2.9 µmol/kg; ED50 (Monkey [9]): inactive; ED50 (Rattus norvegicus [10]): 0.4 µmol/kg |
| CCC(=O)O[C@]1(c2ccccc2)CCN(CCCC(=O)c2ccc(F)cc2)C[C@H]1C | 147 | 2.9 | > 72.9 | – | >60.8 | ED50 (Rattus norvegicus [5]; [15]): > 12 µmol/kg; ED50 (Monkey [11]): inactive |
| CCC(=O)O[C@@]1(c2ccccc2)CCN(CCCC(=O)c2ccc(F)cc2)CC1C (single isomer, unassigned; (+)) | – | – | – | 1.6 | 0.8 | IC50 (Mu-type opioid receptor [12]): 6.1 nM; IC50 (D(2) dopamine receptor [13]): 43.3 nM; ED50 (Rattus norvegicus [3]): 0.2 µM/kg; ED50 (Rattus norvegicus [4]): 0.9 µM/kg |
| O=C(CCCN1CCC(O)(c2ccc(Cl)cc2)CC1)c1ccc(F)cc1 [HALOPERIDOL] | – | – | – | – | – | ED50 (Rattus norvegicus [14]): 0.1 µmol/kg |
